Experimental data taken from PMC4122523 (Biomedical chromatography : BMC, 2013).

Columns and labels:
[1] = test system: neurotoxic and stimulant effects of METH; settings: mouse; ref Kaushal et al., 2011, 2012; cited from earlier work
[2] = ref Seminerio et al., 2012b, cited from earlier work
[3] = Stability of stock solutions; type: physicochemical; settings: 12 h at room temperature and a week at −20 °C
How it was run: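 Stock solutions: analyte 1.0 mg/mL in water, aripiprazole internal standard 1 mg/mL in methanol. Held 12 h at room temperature, and tested daily over 1 week during storage at −20 °C. Compared against freshly prepared standards by UPLC/MS/MS.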

[4] = test system: cocaine-induced convulsions; settings: mice, toxic dose of cocaine; ref Seminerio et al., 2012b; cited from earlier work
[5] = test system: METH-induced dopaminergic neurotoxicity and hyperthermia; settings: Swiss Webster mice, intraperitoneal; ref Seminerio et al., 2012a; cited from earlier work
[6] = test system: METH-induced memory impairment; settings: mouse; ref Seminerio et al., 2012a; cited from earlier work
[7] = test system: both subtypes of sigma receptors; settings: radioligand binding; ref Seminerio et al., 2012b; cited from earlier work
[8] = Stability of AZ66 in rat plasma at various storage conditions; type: in vitro ADME
How it was run: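 Rat plasma QC samples at 10, 400 and 3000 ng/mL, six replicates each. Conditions: three freeze–thaw cycles at −20 °C; −20 °C for 30 days; room temperature for 12 h; processed extracts held in the autosampler at 25 °C for 24 h. Analysed by chloroform liquid–liquid extraction and UPLC/MS/MS with aripiprazole internal standard. Compared against freshly prepared standards; bias = 100×(measured−actual)/actual.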

[9] = Intravenous pharmacokinetic study in rats; type: in vivo, male Sprague–Dawley rats; settings: rat
How it was run: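 Male Sprague–Dawley rats (n = 6, 260–280 g), fasted overnight, given water after dosing and food from 4 h post-dose. Single 5 mg/kg i.v. dose via jugular-vein cannula. Blood (0.15 mL) drawn via cannula pre-dose and at 2–480 min and 12–42 h. Plasma separated at 10,000 g, 10 min, 4 °C, and stored at −20 °C. Chloroform extraction with aripiprazole internal standard, UPLC/MS/MS, then non-compartmental analysis.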

[10] = processed plasma samples, auto-sampler 24 h (25 °C), spiked 10 ng/mL
[11] = processed plasma samples, auto-sampler 24 h (25 °C), spiked 400 ng/mL
[12] = rat plasma, long-term 30 days (−20 °C), spiked 10 ng/mL
[13] = rat plasma, long-term 30 days (−20 °C), spiked 400 ng/mL
[14] = rat plasma, long-term 30 days (−20 °C), spiked 3000 ng/mL
[15] = rat plasma, short-term 12 h (25 °C), spiked 10 ng/mL
[16] = rat plasma, short-term 12 h (25 °C), spiked 400 ng/mL
[17] = rat plasma, short-term 12 h (25 °C), spiked 3000 ng/mL
[18] = rat plasma, three freeze–thaw cycles (−20 °C), spiked 400 ng/mL
[19] = rat plasma, three freeze–thaw cycles (−20 °C), spiked 3000 ng/mL
[20] = male, Sprague-Dawley, plasma, iv, 5 mg/kg

Compound: c1ccc(CCN2CCCCC2)cc1 [AC927]
- effect on neurotoxic effects of METH [1]: attenuated
- effect on stimulant effects of METH [1]: attenuated

Compound: S=c1sc2ccccc2n1CCCCN1CCN(C2CCCCC2)CC1 [CM156, 3-[4-(4-cyclohexylpiperazin-1-yl)butyl]benzo[d]thiazole-2(3H)-thione]
- effect on neurotoxic effects of METH [1]: attenuated
- effect on stimulant effects of METH [1]: attenuated
- in vitro half-life ([2]; rat liver microsomes): 4.62 min

Compound: O=C1CCc2ccc(OCCCCN3CCN(c4cccc(Cl)c4Cl)CC3)cc2N1 [IS, aripiprazole, reference compound]
- Stability of stock solutions [3]: stable

Compound: CC(CCCn1c(=O)sc2cc(F)ccc21)N1CCN(C2CCCCC2)CC1 (stereo not shown) [AZ66, 3-[4-(4-cyclohexylpiperazin-1-yl)pentyl]-6-fluorobenzo[d] thiazole-2(3H)-one]
- attenuation of cocaine-induced convulsions [4]: significantly attenuate convulsions
- effect on METH-induced dopaminergic neurotoxicity [5]: attenuate
- effect on METH-induced hyperthermia [5]: attenuate
- effect on memory impairment caused by repeated intake of METH [6]: attenuated the memory impairment
- affinity for both subtypes of sigma receptors [7]: high nanomolar affinity
- selectivity over a wide battery of CNS targets [7]: highly selective
- in vitro half-life compared with CM156 ([2]; in vitro): appreciably longer half-life
- Stability in reconstituted samples in the auto-sampler ([8]; 25 °C for 24 h): stable
- Bias [8, 10]: 1.7%
- Measured concentration [8, 10]: 10.1 ± 0.2 ng/mL
- Bias [8, 11]: 0.8%
- Measured concentration [8, 11]: 403.2 ± 18.6 ng/mL
- Measured concentration ([8]; processed plasma samples, auto-sampler 24 h (25 °C), spiked 3000 ng/mL): 3222 ± 79.4 ng/mL
- Bias [8, 12]: 0.3%
- Measured concentration [8, 12]: 10.2 ± 0.4 ng/mL
- Bias [8, 13]: −0.4%
- Measured concentration [8, 13]: 402.4 ± 7.1 ng/mL
- Bias [8, 14]: −0.6%
- Measured concentration [8, 14]: 3028 ± 55.0 ng/mL
- Bias [8, 15]: 1.3%
- Measured concentration [8, 15]: 10.2 ± 0.2 ng/mL
- Bias [8, 16]: −0.5%
- Measured concentration [8, 16]: 401.4 ± 3.5 ng/mL
- Bias [8, 17]: 1.0%
- Measured concentration [8, 17]: 3015 ± 30.6 ng/mL
- Measured concentration ([8]; rat plasma, three freeze–thaw cycles (−20 °C), spiked 10 ng/mL): 10.2 ± 0.7 ng/mL
- Bias [8, 18]: −0.6%
- Measured concentration [8, 18]: 396.1 ± 12.7 ng/mL
- Bias [8, 19]: 0.2%
- Measured concentration [8, 19]: 2990 ± 42.9 ng/mL
- Short-term stability in rat plasma ([8]; room temperature for 12 h (25 °C)): stable
- Freeze–thaw stability in rat plasma ([8]; three freeze–thaw cycles, 10, 400 and 3000 ng/mL): stable
- Long-term stability in rat plasma ([8]; −20 °C for 30 days): stable
- Stability of stock solutions [3]: stable
- Cmax [9, 20]: 1200 ± 200 ng/mL
- MRT [9, 20]: 7.6 ± 0.7 h
- Vd [9, 20]: 30.1 ± 3.6 L/kg
- clearance [9, 20]: 43.3 mL/min/kg
- half-life [9, 20]: 474 ± 18 min
- CL (total clearance) ([9]; i.v. 5 mg/kg, n=6, mean ± SD): 2.6 ± 0.4 L/h/kg
